Only some compounds are listed: those with a hit (about 2.9% of all), similar ones and a draw of the others.
Cneo AK release: Cryptococcus neoformans cell lysis inducers, primary screen, AK release luminescence, single concentration | C. neoformans lysis, adenylate kinase release luminescence, 4 h; normalised: neutral wells 0, clomiphene wells 100 | lysis activity, % at 15 µM | hit rate 0.2% among 360,000 | AID 651654, 2012;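 active = mean lysis activity across replicates of at least 80%, whatever share of replicates individually reach that level; inactive = mean lysis activity below 80%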
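Material: C. neoformans cells; Schedule: 4 h static compound exposure, 37 °C, read 1 h post-reagent; Measured by: adenylate kinase release luminescence; Read-out: signal increase indicating cell lysis; Controls: Clomiphene as positive lysis control.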
Vif imaging: HIV Vif self-association inhibitors, primary screen, imaging, HEK293T, single point. inhibition, % at 7.49 µM. HEK293T cells, Vif self-association by quenched fluorescence, 24 h. hit rate 0.35% among 340,000; in the data active = inhibition above about 50%, passing the limit was not always enough
PGC1a acetyl inh: inhibitors of PGC1a acetylation signal, primary screen, cell-based, U2OS, AlphaScreen, inhibitor mode. inhibition, % at 15.6 µM. AlphaScreen anti-acetyl-lysine; with virally co-expressed GCN5 acetyltransferase. hit rate 0.17% among 350,000;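 active = every replicate shows inhibition of at least 40%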;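 also: 0% = neutral control wells and 100% = positive control wells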
PglD DTNB: C. jejuni PglD acetyltransferase inhibitors, primary screen, biochemical, DTNB colorimetric, single point. UDP-N-acetylbacillosamine N-acetyltransferase PglD (Campylobacter jejuni). purified PglD enzyme, DTNB colorimetric CoA detection. inhibition, % at 12.5 µM. hit rate 0.098% among 360,000. AID 602405, 2012; in the data active = inhibition above about 16%, passing the limit was not always enough
FGF22 binding: binders of human FGF22 protein, primary screen, FGF22 synaptogenesis inhibitor project, biophysical, thermal shift, single point. activity (Tm shift, normalised), % at 9.99 µM. AID 651658, 2012. Fibroblast growth factor 22 (Homo sapiens), Q9HCT0. recombinant FGF22 thermal shift, SYPRO orange fluorescence; percent of sucrose octasulfate shift, DMSO zero. hit rate 1.5% among 340,000;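 active = mean Tm shift, scaled 0 neutral to 100 positive control, at about 1.3% or above, every replicate too, limit read from the data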
Target sequence (Q9HCT0 whole entry, looked up): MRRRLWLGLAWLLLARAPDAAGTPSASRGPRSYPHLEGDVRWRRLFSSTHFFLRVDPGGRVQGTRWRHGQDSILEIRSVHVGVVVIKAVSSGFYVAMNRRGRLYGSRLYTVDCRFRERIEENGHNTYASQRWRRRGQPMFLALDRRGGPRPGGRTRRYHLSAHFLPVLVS
Ecoli rRNA inh: reduced GFP signal of wild-type E. coli, primary screen, bacterial rRNA inhibitor project, GFP/RFP fluorescence, OD600, single point; E. coli WT GFP vs humanized-ribosome RFP mutants, 24 h; stronger effect = lower value; DMSO median 0, no signal -100; GFP signal change (wild-type ribosome), % (test concentration not listed); hit rate 1.6% among 350,000;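 active = significant combined selectivity score with lowered wild-type GFP, culture density cut under 30%, mutant RFP and density less affected; inactive = any of these conditions unmet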
Numbers without * were called inactive.

COC(=O)[C@@H]1[C@@H](CO)[C@@H]2Cn3c(ccc(-c4ccccc4)c3=O)[C@@H]2N1CC1CCCCC1 was read as Cneo AK release 2.2, PglD DTNB -3.0, FGF22 binding -0.2 and Ecoli rRNA inh -48.8.
For COc1ccc(-c2csc(NC(=O)CC(NC(C)=O)c3ccccc3)n2)cc1OC (stereo not drawn) the results were Cneo AK release -0.1, Vif imaging 20.3, PGC1a acetyl inh 2.7, PglD DTNB 1.1, FGF22 binding -0.4 and Ecoli rRNA inh -27.7*.
Screening Clc1ccc(CSc2nnc(-c3ccc4c(c3)OCO4)o2)cc1 returned Cneo AK release 0.0, Vif imaging 8.6, PGC1a acetyl inh -4.0 and PglD DTNB 1.3.
Screening Cc1ccc(NC(=O)CSc2nc3ccccc3c(=O)n2CCCC(=O)NCCCN2CCOCC2)cc1C returned Vif imaging 14.9, PGC1a acetyl inh -24.6, FGF22 binding -0.1 and Ecoli rRNA inh 10.0.
O=C(NN=C1CCCCCC1)c1ccc2c(c1)OCO2 was read as Cneo AK release -0.9, Vif imaging 12.5, PglD DTNB 0.4, FGF22 binding 43.1* and Ecoli rRNA inh 8.2.
`COCC(=O)N1CC2(C1)CN(C(=O)Nc1ccccc1F)[C@@H](CO)c1c2c2ccc(OC)cc2n1C` gave PGC1a acetyl inh -7.9, FGF22 binding 0.0 and Ecoli rRNA inh -0.4.
Screening CC1CC(=O)N(c2ccc(NCCc3ccc(O)cc3)c([N+](=O)[O-])c2)C1=O (stereo not drawn) returned Cneo AK release -2.8, Vif imaging -1.6, PGC1a acetyl inh -1.9, PglD DTNB -3.3, FGF22 binding 41.7 and Ecoli rRNA inh -21.6*.
COc1ccc(-n2c(C)cc(C(=O)NC3CCCCC3)c2C)cc1 was read as Cneo AK release -1.3, Vif imaging -4.2, PGC1a acetyl inh -10.0, PglD DTNB -1.5, FGF22 binding 0.1 and Ecoli rRNA inh -23.4*.
C[C@@H]1CCCCO[C@H](CN(C)C(=O)CCCN(C)C)[C@@H](C)CN([C@H](C)CO)C(=O)c2cc(NC(=O)Cc3ccccc3)ccc2O1 was read as Cneo AK release 115.6*, PGC1a acetyl inh -12.6, PglD DTNB 1.1, FGF22 binding 0.3 and Ecoli rRNA inh 5.1.
C[C@H]1CN([C@@H](C)CO)C(=O)CCCn2cc(nn2)CO[C@H]1CN(C)Cc1ccc(O)cc1 was read as Cneo AK release 4.4, PGC1a acetyl inh 3.4, PglD DTNB 7.8, FGF22 binding 0.2 and Ecoli rRNA inh -1.9.
For COc1ccccc1C#Cc1ccc2c(c1)O[C@@H](CN(C)C)[C@H](C)CN([C@H](C)CO)S2(=O)=O the results were Cneo AK release -1.4, PGC1a acetyl inh -30.5, PglD DTNB -8.5, FGF22 binding -0.3 and Ecoli rRNA inh -3.1.
For COc1ccccc1/C=C/C(=O)NCC(=O)N/N=C/c1ccccc1[N+](=O)[O-] the results were Vif imaging -4.2, FGF22 binding 0.1 and Ecoli rRNA inh -9.6.
COc1ccc([C@@H]2C/C=C\C[C@@H](c3ccc(F)cc3)NC(=O)CCC(=O)N2)c(OC)c1 was read as Ecoli rRNA inh -4.2.
For Cc1cc(C)nc(OC(C(=O)O)C(OCCC(C)C)(c2ccccc2)c2ccccc2)n1 (stereo not drawn) the results were Cneo AK release -0.4, Vif imaging 0.9, PglD DTNB 1.6 and Ecoli rRNA inh 19.9.
`O=C(C[C@@H]1CC[C@H](NC(=O)CC2CC2)[C@H](CO)O1)NCc1ccc(Cl)cc1` gave Cneo AK release -2.7, PGC1a acetyl inh -5.8, PglD DTNB 2.3, FGF22 binding 0.4 and Ecoli rRNA inh -1.9.
`COc1ccc(-c2csc(Nc3ccc(S(=O)(=O)Nc4cc(C)on4)cc3)n2)cc1C` gave Vif imaging -3.7, PGC1a acetyl inh 5.3, FGF22 binding 43.6* and Ecoli rRNA inh -46.5.
`CCOC(=O)NC1CCc2cc(OC)c(OC)c(OC)c2-c2ccc(OC)c(=O)cc21` (stereo not drawn) gave Vif imaging 6.1, PGC1a acetyl inh -8.3, FGF22 binding 0.0 and Ecoli rRNA inh 7.1.
`O=C(NC(=S)Nc1cc([N+](=O)[O-])ccc1O)c1ccc2c(c1)OCO2` gave Cneo AK release -1.5, Vif imaging 0.4, PglD DTNB -0.5, FGF22 binding -0.1 and Ecoli rRNA inh -27.0.
`O=C(Nc1cc(F)ccc1F)N1C[C@H]2[C@@H](c3ccccc31)[C@@H](CO)N2Cc1ccncc1` gave Cneo AK release -3.6, PGC1a acetyl inh 5.0, PglD DTNB -2.1, FGF22 binding -0.7 and Ecoli rRNA inh -1.7.
Screening COCCCNC(=O)CCc1nnc2ccc(N3CCC(C)CC3)nn12 returned Cneo AK release -0.2, Vif imaging 4.7, PGC1a acetyl inh -2.1, PglD DTNB 6.7, FGF22 binding -0.1 and Ecoli rRNA inh 4.0.
Screening CCNS(=O)(=O)c1c(C)cc(C)c(N(C)S(=O)(=O)c2ccccc2)c1C returned Vif imaging 2.2 and FGF22 binding 43.0*.
O=C1c2cccc3c(N4CCCCC4)ccc(c23)C(=O)N1c1ccc(O)cc1 was read as Vif imaging 112.5*, FGF22 binding 0.0 and Ecoli rRNA inh 32.2.
Screening C[C@H](CCC(=O)O)[C@H]1CC[C@H]2[C@@H]3CC[C@@H]4C[C@H](O)CC[C@]4(C)[C@H]3CC[C@]12C returned Cneo AK release -2.4, Vif imaging 1.7, PGC1a acetyl inh -2.8, PglD DTNB 0.7 and FGF22 binding -0.7.
`O=C(COc1nncc2ccccc12)Nc1c(F)c(F)c(F)c(F)c1F` gave Vif imaging -0.9, PGC1a acetyl inh 1.4, FGF22 binding 0.0 and Ecoli rRNA inh 9.5.
N#CCC(=O)N/N=C/c1ccc(OCc2ccccc2)cc1 was read as Vif imaging -6.3, PGC1a acetyl inh 2.8, FGF22 binding 43.4* and Ecoli rRNA inh 5.2.
O=C(NC(=S)Nc1ccccc1N1CCN(C(=O)c2ccccc2)CC1)c1ccccc1F was read as Cneo AK release 15.7, PglD DTNB -1.8, FGF22 binding -0.1 and Ecoli rRNA inh -4.9.
